Data on 37 molecules can be found in ChEMBL document CHEMBL1777679, “Discovery and optimization of pyrazoline compounds as B-Raf inhibitors” (Bioorg Med Chem Lett, 2010).

The target in series [1] is T1, Serine/threonine-protein kinase B-raf (Homo sapiens, UniProt P15056, V600E). Description: Inhibition of B-Raf V600E mutant after 2 hrs. The note with it: in the assay text read “after 3 hrs” for “after 2 hrs”. Summed up:
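Raf kinase activity measured with a biotinylated peptide substrate at 30 °C for 3 h. After the stop step, the mixture was incubated 2 h on a streptavidin-coated flashplate and counts were read by scintillation.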

Series [2] concerns the target T1, Serine/threonine-protein kinase B-raf. Briefly: Inhibition of B-Raf V600E mutant-mediated pERK phosphorylation in human A375 cells after 3 hrs by whole cell ELISA assay. Type of series: cell-based, A-375. In outline:
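A375 human melanoma cells (B-Raf V600E) were seeded overnight and exposed to inhibitor for 3 h. Cells were then fixed, permeabilized and blocked overnight. Detection used anti-phospho-ERK antibody for 1 h, then an HRP conjugate, with tetramethylbenzidine read at OD 650 nm.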

Series [3] has the same target. Briefly: Inhibition of B-Raf V600E mutant. Summed up:
(§1)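 Raf kinase reaction with biotinylated peptide substrate run 3 h at 30 °C. After a stop step, the mixture is held 2 h on streptavidin-coated flashplates to capture the substrate, and the plates are read by scintillation counting.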

Series [4] concerns the target RAF proto-oncogene serine/threonine-protein kinase (Homo sapiens, UniProt P04049). Description: Inhibition of C-Raf.
For series [5], the target named is T1, Serine/threonine-protein kinase B-raf. Briefly: Inhibition of B-Raf V600E mutant after 3 hrs.
Series [6] can be described thus: Aqueous solubility of the compound in 50 mM of potassium phosphate buffer at pH 6.8 by turbidimetric method. Type of series: physicochemical. In outline:
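Turbidimetric kinetic solubility in 50 mM potassium phosphate buffer, pH 6.8.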

The target in series [7] is Serine/threonine-protein kinase B-raf (Homo sapiens, UniProt P15056). Description: Inhibition of B-Raf. Summed up: as §1
Chain of Serine/threonine-protein kinase B-raf (Homo sapiens, UniProt P15056) (P15056 whole entry): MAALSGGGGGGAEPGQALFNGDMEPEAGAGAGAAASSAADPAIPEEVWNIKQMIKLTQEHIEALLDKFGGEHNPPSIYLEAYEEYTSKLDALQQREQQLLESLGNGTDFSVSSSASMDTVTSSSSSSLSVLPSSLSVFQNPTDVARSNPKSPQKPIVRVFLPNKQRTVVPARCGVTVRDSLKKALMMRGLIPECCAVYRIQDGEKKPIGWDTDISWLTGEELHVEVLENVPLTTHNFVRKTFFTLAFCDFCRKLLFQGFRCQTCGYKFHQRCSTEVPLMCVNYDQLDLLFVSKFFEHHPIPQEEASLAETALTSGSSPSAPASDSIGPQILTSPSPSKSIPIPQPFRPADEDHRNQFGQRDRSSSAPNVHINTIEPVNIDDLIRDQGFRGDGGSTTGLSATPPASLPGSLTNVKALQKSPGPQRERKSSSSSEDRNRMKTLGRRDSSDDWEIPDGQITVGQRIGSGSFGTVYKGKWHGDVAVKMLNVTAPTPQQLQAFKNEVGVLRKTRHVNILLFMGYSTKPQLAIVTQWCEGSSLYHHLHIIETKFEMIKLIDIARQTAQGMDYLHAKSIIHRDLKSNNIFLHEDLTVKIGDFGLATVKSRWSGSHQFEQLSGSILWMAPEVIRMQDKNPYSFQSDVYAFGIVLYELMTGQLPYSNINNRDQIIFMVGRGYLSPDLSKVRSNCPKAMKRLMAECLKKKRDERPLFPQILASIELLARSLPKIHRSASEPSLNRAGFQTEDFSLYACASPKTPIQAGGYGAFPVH
Series [8] can be described thus: AUC in Sprague-Dawley rat at 0.5 to 1 mg/kg, iv and 10 mg/kg, po. Type of series: ADME, organism-based. To be noted: plasma. In outline:
(§2)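 Male SD rats dosed intravenously at 0.5 mg/kg or 1 mg/kg, or orally at 10 mg/kg. Plasma exposure, clearance and oral bioavailability derived from plasma levels.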

Series [9] is described as follows: Bioavailability in Sprague-Dawley rat at 0.5 to 1 mg/kg, iv and 10 mg/kg, po. Type of series: ADME, organism-based. To be noted: in vivo. Summed up:
as §2

Series [10] is described as follows: Clearance in Sprague-Dawley rat at 0.5 to 1 mg/kg, iv and 10 mg/kg, po. Type of series: ADME, organism-based. To be noted: in vivo. In outline: as §2

Converted amounts (≈) assume the structure as drawn. Where only a bound is given, the exact number is not on record here.

T1 sequence (P15056 2-766 V600E limits assumed): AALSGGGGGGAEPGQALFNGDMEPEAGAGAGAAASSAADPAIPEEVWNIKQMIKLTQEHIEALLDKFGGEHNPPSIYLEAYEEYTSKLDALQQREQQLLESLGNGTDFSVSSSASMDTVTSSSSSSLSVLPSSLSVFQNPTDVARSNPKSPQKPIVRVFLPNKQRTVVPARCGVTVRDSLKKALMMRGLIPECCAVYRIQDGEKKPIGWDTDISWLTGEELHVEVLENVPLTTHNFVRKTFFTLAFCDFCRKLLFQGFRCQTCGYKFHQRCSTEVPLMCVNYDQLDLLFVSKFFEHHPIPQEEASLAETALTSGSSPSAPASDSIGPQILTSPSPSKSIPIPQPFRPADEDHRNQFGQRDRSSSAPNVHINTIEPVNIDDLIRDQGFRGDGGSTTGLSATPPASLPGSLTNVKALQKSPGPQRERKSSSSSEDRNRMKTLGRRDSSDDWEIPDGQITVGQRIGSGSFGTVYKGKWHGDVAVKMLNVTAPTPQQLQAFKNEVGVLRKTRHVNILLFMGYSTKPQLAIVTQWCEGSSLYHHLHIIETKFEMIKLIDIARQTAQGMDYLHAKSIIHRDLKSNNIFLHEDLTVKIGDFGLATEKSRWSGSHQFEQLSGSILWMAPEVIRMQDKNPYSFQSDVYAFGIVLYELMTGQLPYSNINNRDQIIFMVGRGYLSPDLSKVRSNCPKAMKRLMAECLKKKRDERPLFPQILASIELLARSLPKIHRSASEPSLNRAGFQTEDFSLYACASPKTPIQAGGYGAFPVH
Chain of RAF proto-oncogene serine/threonine-protein kinase (P04049 whole entry): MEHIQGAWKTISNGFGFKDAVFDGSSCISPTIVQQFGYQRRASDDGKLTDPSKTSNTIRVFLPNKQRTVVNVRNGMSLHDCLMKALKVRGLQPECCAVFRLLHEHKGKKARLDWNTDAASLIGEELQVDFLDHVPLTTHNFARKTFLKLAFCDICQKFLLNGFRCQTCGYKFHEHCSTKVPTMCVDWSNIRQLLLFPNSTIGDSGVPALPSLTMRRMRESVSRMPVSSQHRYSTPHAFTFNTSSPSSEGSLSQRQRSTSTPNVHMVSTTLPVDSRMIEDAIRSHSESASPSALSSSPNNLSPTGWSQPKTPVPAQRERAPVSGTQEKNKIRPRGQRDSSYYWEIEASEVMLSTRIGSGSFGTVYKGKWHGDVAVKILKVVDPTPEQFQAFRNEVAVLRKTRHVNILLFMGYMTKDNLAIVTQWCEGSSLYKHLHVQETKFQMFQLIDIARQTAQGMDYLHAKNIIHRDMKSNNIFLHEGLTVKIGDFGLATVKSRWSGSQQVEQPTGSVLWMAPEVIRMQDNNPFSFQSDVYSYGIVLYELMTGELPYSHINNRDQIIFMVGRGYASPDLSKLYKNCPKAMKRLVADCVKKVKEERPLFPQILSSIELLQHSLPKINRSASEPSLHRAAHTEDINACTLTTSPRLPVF

`O=C(c1ccc(-c2cccc(CN3CCCC3)c2)s1)N1N=C(c2cccnc2)CC1c1c(O)cccc1F` (racemic): the IC50 in [1] came to 0.008 µM; in series [2], 0.041 µM.
Regarding `O=C(c1ccc(-c2ccccn2)s1)N1N=C(c2cccnc2)CC1c1ccccc1O` (racemic), the half-inhibitory concentration (IC50) in series [3] stood at 0.023 µM; in [2] it was 0.18 µM; in [4] it was 0.027 µM; in [5], 0.023 µM; in [7] it was 0.017 µM. The kinetic solubility in [6] was found to be 5.8 µg/mL (≈ 13.6 µM).
For `NCc1ccc(-c2ccc(C(=O)N3N=C(c4cccnc4)CC3c3c(O)cccc3F)s2)cc1` (racemic), the IC50 in series [1] was found to be 0.003 µM; in series [2], 0.037 µM.
The like results for `O=C(c1ccc(-c2ccc3c(c2)CNCC3)s1)N1N=C(c2cccnc2)CC1c1c(O)cccc1F` (racemic) were, in that order, 0.003 µM and 0.021 µM.
The like results for `O=C(c1ccc(-c2ccc3c(c2)CCNC3)s1)N1N=C(c2cccnc2)CC1c1c(O)cccc1F` (racemic) were, in that order, 0.003 µM and 0.034 µM.
Regarding `O=C(c1ccc(-c2ccc3c(c2)CNC3)s1)N1N=C(c2cccnc2)CC1c1c(O)cccc1F` (racemic), the figures for the IC50 in [2] and in series [5] were 0.06 µM and 0.002 µM, respectively. In series [8], this molecule gave an AUC of 8.4 µM·h. In [9], this molecule showed a bioavailability of 37%. Also, the clearance in [10] was 0.9 L/h/kg.
As for `NCc1ccccc1-c1ccc(C(=O)N2N=C(c3cncc(F)c3)CC2c2ccccc2O)s1` (racemic), the half-maximal inhibitory concentration (IC50) was 0.18 µM in series [2] and 0.021 µM in [5].
Regarding `NCc1ccccc1-c1ccc(C(=O)N2N=C(c3cncc(N)c3)CC2c2ccccc2O)s1` (racemic), the IC50 turned out to be 0.007 µM in series [1] and 0.064 µM in [2].
The like results for `CC(=O)Nc1cncc(C2=NN(C(=O)c3ccc(-c4ccccn4)s3)C(c3ccccc3O)C2)c1` (racemic) were, in that order, 0.003 µM and 0.063 µM.
The like results for `O=C(c1ccc(-c2ccccn2)s1)N1N=C(c2cncc(CO)c2)CC1c1ccccc1O` (racemic) were, in that order, 0.003 µM and 0.039 µM.
Consider `Nc1cncc(C2=NN(C(=O)c3ccc(-c4ccccn4)s3)C(c3ccccc3O)C2)c1` (racemic), for which the 50% inhibitory concentration (IC50) amounted to 0.003 µM in series [1] and 0.031 µM in [2].
With `O=C(c1ccc(-c2ccc3c(c2)CNC3)s1)N1N=C(c2cncc(CO)c2)CC1c1c(O)cccc1F` (racemic), the IC50 was 0.003 µM in series [1] and 0.12 µM in series [2].
The like results for `NCc1ccccc1-c1ccc(C(=O)N2N=C(c3cncc(N)c3)CC2c2c(O)cccc2F)s1` (racemic) were, in that order, 0.004 µM and 0.056 µM.
Regarding `Nc1cncc(C2=NN(C(=O)c3ccc(-c4ccccn4)s3)C(c3c(O)cccc3F)C2)c1` (racemic), the IC50 stood at 0.003 µM in series [1] and 0.018 µM in series [2].
For the molecule `O=C(c1ccc(-c2cccc3c2CCNC3)s1)N1N=C(c2cccnc2)CC1c1c(O)cccc1F` (racemic), in [2], inhibition was half-maximal at 0.18 µM (IC50). The AUC in [8] is 26 µM·h. Moreover, in series [9], the bioavailability worked out at 89%. The molecule also gave a clearance in series [10] of 0.7 L/h/kg.
Consider `Cc1ccccc1-c1ccc(C(=O)N2N=C(c3cccnc3)CC2c2ccccc2O)s1` (racemic), for which the IC50 in series [1] was determined as 0.079 µM; in [2] it was 1.5 µM.
Regarding `Cc1nc(-c2ccc(C(=O)N3N=C(c4cccnc4)CC3c3ccccc3O)s2)cs1` (racemic), the IC50 in series [1] came out at 0.007 µM; in series [2] it was 0.21 µM.
The like results for `Cn1cc(-c2ccc(C(=O)N3N=C(c4cccnc4)CC3c3ccccc3O)s2)cn1` (racemic) were, in that order, 0.009 µM and 0.089 µM.
With `O=C(c1ccc(-c2ccc(CO)cc2)s1)N1N=C(c2cccnc2)CC1c1ccccc1O` (racemic), the half-maximal inhibitory concentration (IC50) in [1] came to 0.005 µM; in series [2], 0.14 µM.
As for `NCc1cccc(-c2ccc(C(=O)N3N=C(c4cccnc4)CC3c3ccccc3O)s2)c1` (racemic), the IC50 in series [1] stood at 0.006 µM; in series [2], 0.39 µM.
On to `NCc1ccccc1-c1ccc(C(=O)N2N=C(c3cccnc3)CC2c2ccccc2O)s1` (racemic), for which the figures for the IC50 in [1] and in series [2] were 0.01 µM and 0.27 µM, respectively. The same molecule displayed an AUC in series [8] of 4.9 µM·h. The molecule also came in with a bioavailability in series [9] of 76%. The molecule further had a clearance in [10] of 3.9 L/h/kg.
As to `O=C(c1ccc(-c2cccc(CN3CCCC3)c2)s1)N1N=C(c2cccnc2)CC1c1ccccc1O` (racemic), the IC50 came out at 0.006 µM in series [1] and 0.11 µM in series [2].
With `NCc1ccc(-c2ccc(C(=O)N3N=C(c4cccnc4)CC3c3ccccc3O)s2)cc1` (racemic), the IC50 worked out at 0.005 µM in series [1] and 0.082 µM in series [2].
The like results for `O=C(c1ccc(-c2ccc3c(c2)CNCC3)s1)N1N=C(c2cccnc2)CC1c1ccccc1O` (racemic) were, in that order, 0.004 µM and 0.025 µM.
For `O=C(c1ccc(-c2ccc3c(c2)CCNC3)s1)N1N=C(c2cccnc2)CC1c1ccccc1O` (racemic), the IC50 was found to be 0.005 µM in series [1] and 0.021 µM in series [2].
`O=C(c1ccc(-c2ccc3c(c2)CNC3)s1)N1N=C(c2cccnc2)CC1c1ccccc1O` (racemic): the values for the IC50 in [1] and in [2] were 0.004 µM and 0.019 µM, respectively. Also, the AUC in [8] was determined as 0.89 µM·h. Besides, in [9], the bioavailability worked out at 14%. Besides, the clearance in series [10] is 3.5 L/h/kg.
With `O=C(c1ccc(-c2ccccn2)s1)N1N=C(c2cccnc2)CC1c1ccccc1` (racemic), in [1], half-maximal inhibition (IC50) was put at 0.799 µM.
Regarding `O=C(c1ccc(-c2ccccn2)s1)N1N=C(c2cccnc2)CC1c1cccc(O)c1` (racemic), the IC50 in series [1] was 0.67 µM; in [2], above 25 µM.
Regarding `O=C(c1ccc(-c2ccccn2)s1)N1N=C(c2cccnc2)CC1c1c(O)cccc1F` (racemic), the figures for the IC50 in series [1] and in series [2] were 0.005 µM and 0.08 µM, respectively.
`O=C(c1ccc(-c2ccccn2)s1)N1N=C(c2cccnc2)CC1c1cccc(F)c1O` (racemic): the IC50 in [1] was determined as 0.013 µM; in [2], 1.4 µM.
As for `O=C(c1ccc(-c2ccccn2)s1)N1N=C(c2cccnc2)CC1c1cc(F)ccc1O` (racemic), the IC50 in series [1] came to 0.007 µM; in series [2], 0.68 µM.
The like results for `O=C(c1ccc(-c2ccccn2)s1)N1N=C(c2cccnc2)CC1c1ccc(F)cc1O` (racemic) were, in that order, 0.011 µM and 1.4 µM.
The like results for `Cn1cc(-c2ccc(C(=O)N3N=C(c4cccnc4)CC3c3c(O)cccc3F)s2)cn1` (racemic) were, in that order, 0.003 µM and 0.055 µM.
For the molecule `NCc1ccccc1-c1ccc(C(=O)N2N=C(c3cccnc3)CC2c2c(O)cccc2F)s1` (racemic), the figures for the IC50 in [1] and in series [2] were 0.007 µM and 0.085 µM, respectively. The molecule further yielded an AUC in [8] of 11 µM·h. The molecule further registered a bioavailability in series [9] of 85%. Further, the clearance in [10] was 1.6 L/h/kg.
Consider `O=C(c1ccco1)N1N=C(c2cccnc2)CC1c1ccccc1O` (racemic), for which the values for the half-inhibitory concentration (IC50) in series [2] and in [5] were 1.8 µM and 0.2 µM, respectively.
Take `O=C(c1ccc(-c2ccccn2)s1)N1N=C(c2cccnc2)CC1c1ccccc1O` (single isomer, unassigned; enantiomer 1): the IC50 in series [2] is 0.28 µM.
Same read-out and setting: the figure for `O=C(c1ccc(-c2ccccn2)s1)N1N=C(c2cccnc2)CC1c1ccccc1O` (single isomer, unassigned; enantiomer 2) is 14 µM.

Usually IC50 stands for the point on the concentration scale where inhibition reaches its midpoint. Lower therefore signals higher potency. As usually defined, the kinetic solubility is the concentration staying in solution when a stock, usually in DMSO, is diluted into the medium. For orientation: AUC means the area under the concentration-time curve, a measure of exposure. High values mean high exposure, low ones low exposure. Broadly, the bioavailability is dose-corrected exposure relative to a reference, in per cent. Read a high bioavailability as much systemic uptake.
